In paper PMC10204345 (European Journal of Medicinal Chemistry, 2023):
Like-named read-outs stand apart in the source and are kept apart here.

Key:
[1] = target: SARS-CoV-2 3CL^pro (Severe acute respiratory syndrome coronavirus 2, UniProt P0DTD1); assay type: biochemical
[2] = Microsomal stability assay, human; assay type: in vitro ADME; conditions: microsomes, pH 7.41
Outline: (§1)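 Liver microsomes in 100 mM potassium buffer with 5 mM MgCl₂, pH 7.41; test compound at 1 μM. Compound-microsome spiking mix (1.5 μM compound, 0.75 mg/mL microsomes) pre-incubated at 37 °C for 5 min, then started with NADPH (6 mM stock). Sampled at 0, 5, 15, 30 and 45 min, quenched with acetonitrile containing internal standard, centrifuged; supernatant diluted in water for LC/MS.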

[3] = Microsomal stability assay, mouse; assay type: in vitro ADME; conditions: microsomes, pH 7.41
Outline: as §1

[4] = Single-dose pharmacokinetics in ICR mice; assay type: in vivo; conditions: single-dose oral administration 20 mg/kg
Outline: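 Mice randomly split into IV and PO groups, three per group; single dose 10 mg/kg IV or 20 mg/kg oral. After oral dosing, blood taken at 0.25, 0.5, 1, 2, 4, 6, 8 and 24 h. Plasma (20 μL) protein-precipitated with methanol containing 100 ng/mL internal standard, vortexed, centrifuged at 18000g for 10 min, analysed by LC-MS/MS. AUC(0-t) derived by pharmacokinetic modelling.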

Structure (SMILES)	decrease of 3CL^pro inhibitory activity compared to 11b [1]	half-life at 0.75 h, 1 µM [2]	half-life at 0.75 h, 1 µM [3]	other results
CC(C)(C)OC(=O)N[C@H](C(=O)N1[C@@H]2CC[C@@H](C2)[C@H]1C(=O)N[C@@H](C[C@@H]1CCNC1=O)C(=O)c1nc2ccccc2s1)C(C)(C)C [11a, tert-butyl ((S)-1-((1R,3S,4S)-3-(((S)-1-(benzo[d]thiazol-2-yl)-1-oxo-3-((S)-2-oxopyrrolidin-3-yl)propan-2-yl)carbamoyl)-2-azabicyclo[2.2.1]heptan-2-yl)-3,3-dimethyl-1-oxobutan-2-yl)carbamate]	45 folds			
CC(C)(C)[C@H](NC(=O)C(F)(F)F)C(=O)N1[C@@H]2CC[C@@H](C2)[C@H]1C(=O)N[C@@H](C[C@@H]1CCNC1=O)C(=O)c1nc2ccccc2s1 [11b, (1R,3S,4S)-N-((S)-1-(benzo[d]thiazol-2-yl)-1-oxo-3-((S)-2-oxopyrrolidin-3-yl)propan-2-yl)-2-((S)-3,3-dimethyl-2-(2,2,2-trifluoroacetamido)butanoyl)-2-azabicyclo[2.2.1]heptane-3-carboxamide]		11.6 min	7.74 min	
CC(C)(F)C(=O)N[C@H](C(=O)N1[C@@H]2CC[C@@H](C2)[C@H]1C(=O)N[C@@H](C[C@@H]1CCNC1=O)C(=O)c1nc2ccccc2s1)C(C)(C)C [11c, (1R,3S,4S)-N-((S)-1-(benzo[d]thiazol-2-yl)-1-oxo-3-((S)-2-oxopyrrolidin-3-yl)propan-2-yl)-2-((S)-2-(2-fluoro-2-methylpropanamido)-3,3-dimethylbutanoyl)-2-azabicyclo[2.2.1]heptane-3-carboxamide]		18 min	4.82 min	decrease of 3CL^pro inhibitory activity compared to 11b ([1]; ratio of IC50 to that of 11b): 11 folds
[2H]C([2H])([2H])C(=O)N[C@H](C(=O)N1[C@@H]2CC[C@@H](C2)[C@H]1C(=O)N[C@@H](C[C@@H]1CCNC1=O)C(=O)c1nc2ccccc2s1)C(C)(C)C [11d, (1R, 3S, 4S)-2-((S)-2-(acetamido-2,2,2-d3)-3,3-dimethylbutanoyl) -N-((S)-1-(benzo[d]thiazol-2-yl)-1-oxo-3-((S)-2-oxopyrrolidin-3-yl)propan-2-yl)-2-azabicyclo [2.2.1] heptane-3-carboxamide]	5 folds	42.2 min	33.8 min	
CC(C)(C)[C@H](NS(=O)(=O)C(F)(F)F)C(=O)N1[C@@H]2CC[C@@H](C2)[C@H]1C(=O)N[C@@H](C[C@@H]1CCNC1=O)C(=O)c1nc2ccccc2s1 [11e, (1R, 3S, 4S)-N-((S)-1-(benzo[d]thiazol-2-yl)-1-oxo-3-((S)-2-oxopyrrolidin-3-yl)propan-2-yl)-2-((S)-3,3-dimethyl-2-((trifluoromethyl)sulfonamido)butanoyl)-2-azabicyclo [2.2.1] heptane-3-carboxamide]	8 folds			half-life at 1 μM [2]: > 120 min; half-life at 1 μM [3]: > 120 min; AUC(0-t) higher than that of 11b [4]: 2.4 times; AUC(0-t) higher than that of nirmatrelvir [4]: 5 times
CN(C)S(=O)(=O)N[C@H](C(=O)N1[C@@H]2CC[C@@H](C2)[C@H]1C(=O)N[C@@H](C[C@@H]1CCNC1=O)C(=O)c1nc2ccccc2s1)C(C)(C)C [11f, (1R, 3S, 4S)-N-((S)-1-(benzo[d]thiazol-2-yl)-1-oxo-3-((S)-2-oxopyrrolidin-3-yl)propan-2-yl)-2-((S)-2-((N,N-dimethylsulfamoyl)amino)-3,3-dimethylbutanoyl)-2-azabicyclo [2.2.1] heptane-3-carboxamide]		3.25 min	0.85 min	
CC(C)(C)OC[C@H](NS(=O)(=O)C(F)(F)F)C(=O)N1[C@@H]2CC[C@@H](C2)[C@H]1C(=O)N[C@@H](C[C@@H]1CCNC1=O)C(=O)c1nc2ccccc2s1 [11g, (1R, 3S, 4S)-N-((S)-1-(benzo[d]thiazol-2-yl)-1-oxo-3-((S)-2-oxopyrrolidin-3-yl)propan-2-yl)-2-(O-(tert-butyl)-N-((trifluoromethyl)sulfonyl)-L-seryl)-2-azabicyclo [2.2.1] heptane-3-carboxamide]				decrease of enzyme activity compared to 11e [1]: 3 times
COc1ccc(C[C@H](NS(=O)(=O)C(F)(F)F)C(=O)N2[C@@H]3CC[C@@H](C3)[C@H]2C(=O)N[C@@H](C[C@@H]2CCNC2=O)C(=O)c2nc3ccccc3s2)cc1 [11h, (1R, 3S, 4S)-N-((S)-1-(benzo[d]thiazol-2-yl)-1-oxo-3-((S)-2-oxopyrrolidin-3-yl)propan-2-yl)-2-((S)-3-(4-methoxyphenyl)-2-((trifluoromethyl)sulfonamido)propanoyl)-2-azabicyclo [2.2.1] heptane-3-carboxamide]				decrease of enzyme activity compared to 11e [1]: 6 times
CC(C)(C)[C@H](NC(=O)C(F)(F)F)C(=O)N1C[C@H]2[C@@H]([C@H]1C(=O)N[C@H](C#N)C[C@@H]1CCNC1=O)C2(C)C [nirmatrelvir, reference compound]		35.5 min	17.7 min	
